Source: publication PMC3228889 (International Journal of Cancer. Journal International du …, 2011)
Read-outs that look alike come from different tables or passages of the source. Blank lines part the entries; values can stand above or below the compound they belong to.

Legend:
[1] = molecular target: T1, STAT3 (Homo sapiens, UniProt P40763); assay: Western blot, IL-6 and IFN-α induced STAT3 phosphorylation; type: cell-based; details: MM.1S, 2 hours pre-treatment, 30 minutes stimulation
[2] = test system: U266 MM cells; assay: MTT cell viability assay; type: cell-based, human; details: read-out: IC50 cell viability, U266, 72 hours
[3] = test system: ARH-77 MM cells; assay: MTT cell viability assay; type: cell-based, human; details: read-out: IC50 cell viability, ARH-77, 72 hours
[4] = molecular target: T1, STAT3; assay: STAT3 DNA binding activity in nuclear extracts; type: cell-based; details: 24 hours, U266 and ARH-77 MM cells
[5] = test system: U266 MM cells; assay: Annexin-V/PI flow cytometry apoptosis; type: cell-based, human; details: 24 hours
Procedure, shortened: (§1)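 Cells were treated with test compound or DMSO for 24 h, harvested, washed in cold PBS and resuspended in 1× binding buffer at 1 × 10^6 cells/ml. Annexin V-FITC and PI were added for 15 min at RT in the dark. Analysis was by flow cytometry within 1 h. Results come from at least 3 independent experiments, compared with DMSO by Mann-Whitney test.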

[6] = test system: ARH-77 MM cells; assay: Annexin-V/PI flow cytometry apoptosis; type: cell-based, human; details: 24 hours
Procedure, shortened: as §1

[7] = test system: U266 cells; assay: Synergy of LLL12 and lenalidomide, combinational index; type: cell-based, human; details: LLL12 combined with lenalidomide, U266, all combinations; CI < 1 = synergism
[8] = test system: ARH-77 MM tumor cells; assay: Mouse xenograft model; type: in vivo, NOD/SCID mice; details: 5 mg/kg daily intraperitoneal, vs DMSO
[9] = molecular target: T1, STAT3; assay: Western blot, constitutive STAT3 phosphorylation; type: cell-based
Procedure, shortened: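 U266 and ARH-77 cells were treated with test compound or DMSO for 24 h. Primary CD138+ patient cells were isolated by positive magnetic selection (n=3 patients). Cells were lysed in cold RIPA buffer with protease inhibitors, run on SDS-PAGE and transferred to PVDF. Blots were probed for p-STAT3 (Tyr705) and total STAT3 and developed by chemiluminescence, with GAPDH as loading control.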

[10] = molecular target: STAT1 (Homo sapiens, UniProt P42224); assay: Western blot, cytokine-induced STAT1 phosphorylation; type: cell-based; details: MM.1S, IFN-α stimulated, 2 hours pre-treatment
Procedure, shortened: (§2)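 MM.1S cells were serum-starved for 24 h, then pre-treated for 2 h with test compound (2.5–10 μM), a reference STAT3 inhibitor (2.5–20 μM) or DMSO. IFN-α (25ng/ml) was added for 30 min in the presence or absence of test compound. Western blots of RIPA lysates were probed for p-STAT1 (Tyr701) or p-STAT2 (Tyr690).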

[11] = molecular target: STAT2 (Homo sapiens, UniProt P52630); assay: Western blot, cytokine-induced STAT2 phosphorylation; type: cell-based; details: MM.1S, IFN-α stimulated, 2 hours pre-treatment
Procedure, shortened: as §2

[12] = molecular target: STAT4 (Homo sapiens, UniProt Q14765); assay: Western blot, IL-4 induced STAT4 phosphorylation; type: cell-based; details: IM-9 human MM cells
STAT4, sequence (Q14765 whole entry): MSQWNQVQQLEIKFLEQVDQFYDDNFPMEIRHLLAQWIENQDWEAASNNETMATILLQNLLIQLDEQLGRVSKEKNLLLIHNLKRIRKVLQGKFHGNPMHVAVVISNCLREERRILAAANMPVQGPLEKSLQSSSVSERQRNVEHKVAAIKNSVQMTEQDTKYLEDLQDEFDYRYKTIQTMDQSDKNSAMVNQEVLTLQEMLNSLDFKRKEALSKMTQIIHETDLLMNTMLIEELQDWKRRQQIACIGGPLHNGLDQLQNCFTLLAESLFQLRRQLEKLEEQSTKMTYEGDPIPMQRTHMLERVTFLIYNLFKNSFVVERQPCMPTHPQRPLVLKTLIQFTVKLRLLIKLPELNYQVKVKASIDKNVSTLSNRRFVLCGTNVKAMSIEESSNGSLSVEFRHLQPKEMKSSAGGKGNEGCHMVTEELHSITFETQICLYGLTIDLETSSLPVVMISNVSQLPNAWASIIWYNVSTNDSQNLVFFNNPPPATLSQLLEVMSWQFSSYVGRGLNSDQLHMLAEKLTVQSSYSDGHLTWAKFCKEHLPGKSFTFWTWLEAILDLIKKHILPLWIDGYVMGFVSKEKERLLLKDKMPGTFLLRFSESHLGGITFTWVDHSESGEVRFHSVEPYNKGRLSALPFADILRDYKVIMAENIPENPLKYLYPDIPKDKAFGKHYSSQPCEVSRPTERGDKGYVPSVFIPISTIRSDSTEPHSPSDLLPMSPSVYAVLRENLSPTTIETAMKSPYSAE
Procedure, shortened: (§3)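 IM-9 cells were serum-starved for 24 h, then left untreated or pre-treated for 2 h with test compound (2.5–10 μM), a reference STAT3 inhibitor (2.5–20 μM) or DMSO. IL-4 (25ng/ml) was added, and cells were harvested 30 min later. Blots of RIPA lysates were probed for p-STAT4 (Tyr693) or p-STAT6 (Tyr641).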

[13] = molecular target: STAT6 (Homo sapiens, UniProt P42226); assay: Western blot, IL-4 induced STAT6 phosphorylation; type: cell-based; details: IM-9 human MM cells
Procedure, shortened: as §3

[14] = test system: mTOR; assay: Western blot, mTOR phosphorylation; type: cell-based, human; details: U266 and ARH-77 MM cells
Procedure, shortened: (§4)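 MM cells were treated with test compound (2.5, 5 or 10μM) or DMSO for 24 h, then lysed in cold RIPA buffer with protease inhibitors. Lysates were run on SDS-PAGE, transferred to PVDF and probed with antibodies to p-ERK1/2 (Thr202/Tyr204), p-Src (Tyr416), p-mTOR (Ser2448), or cleaved caspase-3 and cleaved PARP. Detection was by enhanced chemiluminescence, with GAPDH as loading control.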

[15] = test system: Src; assay: Western blot, Src phosphorylation; type: cell-based, human; details: U266 and ARH-77 MM cells
Procedure, shortened: as §4

[16] = test system: ERK(1/2); assay: Western blot, ERK; type: cell-based, human
Procedure, shortened: as §4

[17] = test system: RPMI-8226; assay: Western blot, cleaved caspase-3 and PARP; type: cell-based, human; details: IL-6 independent RPMI-8226, P-STAT3 too low to be detected
Procedure, shortened: as §4

[18] = test system: MM1.S MM cells; assay: MTT viability of MM1.S cells; type: cell-based, human
[19] = molecular target: T1, STAT3; assay: STAT3 nuclear localization, immunofluorescence staining; type: cell-based; details: U266 cells
[20] = test system: STAT3 downstream target genes; assay: RT-PCR of STAT3 downstream target genes; type: cell-based, human; details: U266 and ARH-77, 24-h
[21] = molecular target: BMX (Homo sapiens, UniProt P51813); details: read-out: IC50 kinase activity, BMX; 10 concentrations, 100 μM highest
[22] = molecular target: Fgr (Homo sapiens, UniProt P09769); details: read-out: IC50 kinase activity, Fgr; 10 concentrations, 100 μM highest
Fgr, sequence (P09769 whole entry): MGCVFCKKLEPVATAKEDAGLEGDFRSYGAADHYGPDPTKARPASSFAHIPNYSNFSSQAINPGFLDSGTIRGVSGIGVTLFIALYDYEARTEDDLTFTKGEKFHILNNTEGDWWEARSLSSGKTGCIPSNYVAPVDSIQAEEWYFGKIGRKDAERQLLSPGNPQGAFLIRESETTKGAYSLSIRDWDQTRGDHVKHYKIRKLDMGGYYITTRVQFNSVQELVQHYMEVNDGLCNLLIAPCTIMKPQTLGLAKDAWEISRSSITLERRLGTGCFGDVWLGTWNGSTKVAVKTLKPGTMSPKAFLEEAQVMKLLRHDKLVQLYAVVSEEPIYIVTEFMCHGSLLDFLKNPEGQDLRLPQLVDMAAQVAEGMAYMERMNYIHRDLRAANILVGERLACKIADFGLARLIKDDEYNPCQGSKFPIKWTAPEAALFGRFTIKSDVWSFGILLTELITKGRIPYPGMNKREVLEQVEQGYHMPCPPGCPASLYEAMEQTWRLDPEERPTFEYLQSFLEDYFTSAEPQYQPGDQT

[23] = molecular target: LcK (Homo sapiens, UniProt P06239); details: read-out: IC50 kinase activity, LcK; 10 concentrations, 100 μM highest
LcK, sequence (P06239 whole entry): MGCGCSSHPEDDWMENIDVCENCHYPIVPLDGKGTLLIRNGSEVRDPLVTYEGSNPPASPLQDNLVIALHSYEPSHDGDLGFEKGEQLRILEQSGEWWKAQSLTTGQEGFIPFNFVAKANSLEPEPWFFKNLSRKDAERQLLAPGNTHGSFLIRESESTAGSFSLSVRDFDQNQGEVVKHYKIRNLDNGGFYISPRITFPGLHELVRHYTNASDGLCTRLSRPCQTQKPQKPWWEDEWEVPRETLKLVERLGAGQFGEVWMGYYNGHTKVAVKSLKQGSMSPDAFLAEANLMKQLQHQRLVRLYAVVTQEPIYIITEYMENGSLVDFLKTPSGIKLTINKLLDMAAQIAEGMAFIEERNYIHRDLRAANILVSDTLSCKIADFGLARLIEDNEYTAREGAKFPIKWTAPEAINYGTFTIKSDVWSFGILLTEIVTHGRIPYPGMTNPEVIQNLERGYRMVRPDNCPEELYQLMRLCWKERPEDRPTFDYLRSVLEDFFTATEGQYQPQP

[24] = molecular target: BRK (Homo sapiens, UniProt Q13882); details: read-out: IC50 kinase activity, BRK; 10 concentrations, 100 μM highest
[25] = molecular target: Fyn (Homo sapiens, UniProt P06241); details: read-out: IC50 kinase activity, Fyn; 10 concentrations, 100 μM highest
[26] = molecular target: Lyn (Homo sapiens, UniProt P07948); details: read-out: IC50 kinase activity, Lyn; 10 concentrations, 100 μM highest
[27] = molecular target: CSK (Homo sapiens, UniProt P41240); details: read-out: IC50 kinase activity, CSK; 10 concentrations, 100 μM highest
[28] = molecular target: JAK3 (Homo sapiens, UniProt P52333); details: read-out: IC50 kinase activity, JAK3; 10 concentrations, 100 μM highest
[29] = molecular target: ZAP-70 (Homo sapiens, UniProt P43403); details: read-out: IC50 kinase activity, ZAP-70; 10 concentrations, 100 μM highest
[30] = molecular target: AKT2 (Homo sapiens, UniProt P31751); details: read-out: IC50 kinase activity, AKT2; 10 concentrations, 100 μM highest
AKT2, sequence (P31751 whole entry): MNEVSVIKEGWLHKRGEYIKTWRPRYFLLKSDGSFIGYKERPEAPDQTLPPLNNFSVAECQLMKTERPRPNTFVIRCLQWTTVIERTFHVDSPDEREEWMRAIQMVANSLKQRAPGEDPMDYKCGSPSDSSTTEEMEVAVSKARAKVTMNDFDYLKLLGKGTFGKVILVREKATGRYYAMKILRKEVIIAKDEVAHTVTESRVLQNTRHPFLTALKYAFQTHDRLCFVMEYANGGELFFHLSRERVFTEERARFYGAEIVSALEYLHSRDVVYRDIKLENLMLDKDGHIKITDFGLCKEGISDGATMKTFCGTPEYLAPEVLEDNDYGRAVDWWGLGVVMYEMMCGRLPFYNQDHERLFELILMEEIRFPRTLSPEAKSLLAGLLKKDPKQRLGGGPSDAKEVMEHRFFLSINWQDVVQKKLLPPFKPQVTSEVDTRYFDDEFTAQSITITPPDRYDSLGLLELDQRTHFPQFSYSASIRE

[31] = molecular target: IKKb (Homo sapiens, UniProt O14920); details: read-out: IC50 kinase activity, IKKb; 10 concentrations, 100 μM highest
[32] = molecular target: PAK2 (Homo sapiens, UniProt Q13177); details: read-out: IC50 kinase activity, PAK2; 10 concentrations, 100 μM highest
[33] = molecular target: CDK1/CyclinB (Homo sapiens, UniProt P06493); details: read-out: IC50 kinase activity, CDK1/CyclinB; 10 concentrations, 100 μM highest
[34] = molecular target: JNK1 (Homo sapiens, UniProt P45983); details: read-out: IC50 kinase activity, JNK1; 10 concentrations, 100 μM highest
JNK1, sequence (P45983 whole entry): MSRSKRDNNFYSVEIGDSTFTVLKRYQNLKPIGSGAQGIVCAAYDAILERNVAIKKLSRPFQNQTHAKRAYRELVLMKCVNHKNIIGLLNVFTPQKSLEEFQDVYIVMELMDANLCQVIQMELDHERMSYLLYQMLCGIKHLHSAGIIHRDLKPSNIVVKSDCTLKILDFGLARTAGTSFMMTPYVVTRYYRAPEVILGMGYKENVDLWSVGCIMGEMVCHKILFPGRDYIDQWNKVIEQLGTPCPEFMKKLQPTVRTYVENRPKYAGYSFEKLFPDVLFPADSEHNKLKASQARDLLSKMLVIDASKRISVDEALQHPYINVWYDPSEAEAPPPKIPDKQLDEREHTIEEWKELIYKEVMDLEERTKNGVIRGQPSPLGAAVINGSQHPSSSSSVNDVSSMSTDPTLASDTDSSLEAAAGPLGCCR

[35] = molecular target: PDGFR-a (Homo sapiens, UniProt P16234); details: read-out: IC50 kinase activity, PDGFR-a; 10 concentrations, 100 μM highest
[36] = molecular target: FAK (Homo sapiens, UniProt Q05397); details: read-out: IC50 kinase activity, FAK; 10 concentrations, 100 μM highest
[37] = molecular target: JNK2 (Homo sapiens, UniProt P45984); details: read-out: IC50 kinase activity, JNK2; 10 concentrations, 100 μM highest
[38] = molecular target: PKC-a (Homo sapiens, UniProt P17252); details: read-out: IC50 kinase activity, PKC-a; 10 concentrations, 100 μM highest
[39] = molecular target: FGFR2 (Homo sapiens, UniProt P21802); details: read-out: IC50 kinase activity, FGFR2; 10 concentrations, 100 μM highest
[40] = molecular target: PAK1 (Homo sapiens, UniProt Q13153); details: read-out: IC50 kinase activity, PAK1; 10 concentrations, 100 μM highest
PAK1, sequence (Q13153 whole entry): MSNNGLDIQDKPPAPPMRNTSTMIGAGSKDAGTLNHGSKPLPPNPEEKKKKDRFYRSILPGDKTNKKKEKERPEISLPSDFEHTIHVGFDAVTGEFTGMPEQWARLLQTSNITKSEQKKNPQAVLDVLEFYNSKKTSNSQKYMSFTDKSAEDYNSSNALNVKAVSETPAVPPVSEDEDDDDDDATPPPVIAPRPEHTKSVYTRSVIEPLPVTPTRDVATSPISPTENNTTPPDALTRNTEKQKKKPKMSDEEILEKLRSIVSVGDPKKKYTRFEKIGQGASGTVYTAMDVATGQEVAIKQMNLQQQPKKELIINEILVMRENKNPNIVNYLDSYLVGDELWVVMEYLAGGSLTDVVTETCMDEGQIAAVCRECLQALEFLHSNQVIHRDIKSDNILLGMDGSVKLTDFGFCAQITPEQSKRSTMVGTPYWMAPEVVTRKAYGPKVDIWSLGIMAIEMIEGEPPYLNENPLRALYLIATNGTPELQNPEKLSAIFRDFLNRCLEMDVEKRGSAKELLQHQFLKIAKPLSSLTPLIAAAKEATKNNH

[41] = molecular target: PKC-d (Homo sapiens, UniProt Q05655); details: read-out: IC50 kinase activity, PKC-d; 10 concentrations, 100 μM highest
[42] = test system: twenty one purified human protein kinases
[43] = 5 mg/kg daily intraperitoneal, vs vehicle-treated mice
[44] = test system: normal human peripheral blood lymphocytes
[45] = test system: normal human marrow [CD138(−)] cells; details: 10μM, 24h, MTS

T1 sequence (P40763 whole entry): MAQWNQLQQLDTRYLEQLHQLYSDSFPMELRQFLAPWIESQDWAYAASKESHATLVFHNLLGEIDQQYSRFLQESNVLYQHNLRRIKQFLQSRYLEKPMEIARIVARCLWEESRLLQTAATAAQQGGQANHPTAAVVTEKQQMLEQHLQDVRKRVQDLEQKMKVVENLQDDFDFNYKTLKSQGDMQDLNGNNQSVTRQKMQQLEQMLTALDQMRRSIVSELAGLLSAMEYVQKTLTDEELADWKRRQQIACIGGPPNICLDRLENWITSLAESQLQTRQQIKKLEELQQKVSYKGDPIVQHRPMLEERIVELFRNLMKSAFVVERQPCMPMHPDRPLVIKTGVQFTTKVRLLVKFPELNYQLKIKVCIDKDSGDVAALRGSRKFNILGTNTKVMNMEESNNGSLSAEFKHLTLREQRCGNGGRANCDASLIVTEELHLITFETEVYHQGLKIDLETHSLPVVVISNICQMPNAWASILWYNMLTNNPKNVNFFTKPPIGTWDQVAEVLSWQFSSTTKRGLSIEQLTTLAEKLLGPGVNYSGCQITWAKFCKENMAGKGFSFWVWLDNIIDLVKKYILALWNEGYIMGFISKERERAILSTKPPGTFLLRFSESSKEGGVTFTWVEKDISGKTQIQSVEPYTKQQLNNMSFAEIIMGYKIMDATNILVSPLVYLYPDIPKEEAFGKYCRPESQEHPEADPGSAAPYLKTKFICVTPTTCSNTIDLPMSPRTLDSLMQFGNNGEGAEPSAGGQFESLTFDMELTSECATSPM

- IL-6 and IFN-α induced STAT3 phosphorylation [1]: much less potent than LLL12
Compound: O=[N+]([O-])c1ccc2c(c1)S(=O)(=O)C=C2 [Stattic, reference compound]

Compound: NS(=O)(=O)c1cccc2c1C(=O)c1cccc(O)c1C2=O [LLL12]
- IC50 [2]: 0.49 µM
- IC50 [3]: 1.96 µM
- reduction of STAT3 DNA binding activity ([4]; 2.5μM): 30–33%
- reduction of STAT3 DNA binding activity ([4]; 5μM): 58–69%
- Apoptosis (Annexin V/PI) ([5]; U266, 2.5μM): 38.2%
- Apoptosis (Annexin V/PI) ([5]; U266, 5μM): 53.3%
- Apoptosis (Annexin V/PI) ([6]; ARH-77, 2.5μM): 70.8%
- Apoptosis (Annexin V/PI) ([6]; ARH-77, 5μM): 73.5%
- Combinational Index (CI) [7]: less than 1
- STAT3 phosphorylation in tumors ([8]; Western blot): inhibited STAT3 phosphorylation
- tumor volume ([8]; p < 0.05): significantly suppressed
- tumor weight ([8]; p < 0.05): significantly suppressed
- STAT3 phosphorylation at Tyr 705 ([9]; U266 and ARH-77, 2.5μM or 5μM, 24 hours): inhibited STAT3 phosphorylation
- STAT3 phosphorylation ([9]; primary human MM cells from three patients): inhibited STAT3 phosphorylation
- IL-6 and IFN-α induced STAT3 phosphorylation [1]: prevented phosphorylation of STAT3
- STAT1 phosphorylation [10]: but not STAT1 or STAT2
- STAT2 phosphorylation [11]: but not STAT1 or STAT2
- STAT4 phosphorylation by IL-4 [12]: did not prevent phosphorylation
- STAT6 phosphorylation by IL-4 [13]: did not prevent phosphorylation
- phosphorylation of mTOR [14]: not reduced significantly
- phosphorylation of Src [15]: not reduced significantly
- phosphorylation of ERK(1/2) ([16]; ARH-77 MM cells, 5μM): slightly reduced
- phosphorylation of ERK(1/2) ([16]; U266 MM cells): even increased
- cleaved caspase-3 and cleaved PARP [17]: did not induce
- IL-6 increased cell proliferation/viability ([18]; IL-6 for 48 hours, MTT): blocked
- STAT3 nuclear localization [19]: most STAT3 was retained in cytoplasm and absent in nuclei
- transcription of cyclin D1, survivin, Bcl-2, Bcl-XL, DNMT1 [20]: inhibition of the transcription of all five
- IC50 [21]: > 100 µM
- IC50 [22]: 57.2 µM
- IC50 [23]: > 100 µM
- IC50 [24]: > 100 µM
- IC50 [25]: > 100 µM
- IC50 [26]: > 100 µM
- IC50 [27]: 73.9 µM
- IC50 [28]: 89.7 µM
- IC50 [29]: > 100 µM
- IC50 [30]: 91.8 µM
- IC50 [31]: > 100 µM
- IC50 [32]: > 100 µM
- IC50 [33]: > 100 µM
- IC50 [34]: > 100 µM
- IC50 [35]: > 100 µM
- IC50 [36]: > 100 µM
- IC50 [37]: > 100 µM
- IC50 [38]: > 100 µM
- IC50 [39]: > 100 µM
- IC50 [40]: > 100 µM
- IC50 [41]: > 100 µM
- IC50 ([42]; read-out: IC50, kinases which contain an SH2 domain, BMX, BRK, CSK, Fgr, Fyn, JAK3, LcK, Lyn, ZAP-70, 57.19 μM to > 100 μM): ≥ 57.2 µM
- IC50 ([42]; read-out: IC50, other protein kinases, AKT2, CDK1/cyclin B, FAK, FGFR2, IKKβ, JNK1, JNK2, PAK1, PAK2, PDGFR-α, PKC-α, PKC-δ, 91.76 μM to > 100 μM): ≥ 91.8 µM
- bodyweights of treated mice [43]: not reduced
- effect on normal cells [44]: little effects
- effect on normal cells [45]: little effects

Compound: Nc1cccc2c1CN(C1CCC(=O)NC1=O)C2=O (stereo not shown) [lenalidomide, Lenalidomide, reference compound]
- cell viability ([18]; lenalidomide alone): dose-dependent reduction of cell viability
